Structures are written as SMILES. Active and inactive are the calls of the source. No cut-off for these calls is given here.

For series [1], the system named is Jurkat. In words: Inhibition of NF-kappaB-mediated TNF expression in human Jurkat T cells coexpressing GFP reporter gene at 100 uM by flow cytometry. The class given is cell-based. An outline of the steps: (§1)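 Jurkat cells stably carrying GFP under an NF-κB-responsive human TNF promoter (FRT-Jurkat TNF) were treated with racemic compound (0.1% DMSO final) for 24 h. GFP was read by flow cytometry at 515 nm ([…]), gated on viable FSC/SSC cells. Inhibition is the percentage decrease in GFP versus 0.1% solvent control. Assays were run in triplicate.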
(In a reporter assay the amount or activity of a reporter protein is the signal.)

Series [2] deals with Jurkat. In words: Cytotoxicity against human Jurkat T cells assessed as cell death at 10 uM after 24 hrs by flow cytometry. In kind it is functional. Summed up:
(§2)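 Jurkat T cells treated 24 h with compound (final DMSO 0.1%); cell death taken as % of cells with reduced size and granularity on flow cytometric forward- vs side-scatter plot, outside gate set on major solvent-only population; viability confirmed by propidium iodide staining (570 nm, FL2). Triplicate, racemic compounds.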
For orientation: A flow cytometer gives signals particle by particle.

Series [3] has as its system Jurkat. In words: Cytotoxicity against human Jurkat T cells assessed as cell death at 100 uM after 24 hrs by flow cytometry. The class given is functional. An outline of the steps:
as §2

The subject of series [4] is Jurkat. In words: Cytotoxicity against human Jurkat T cells assessed as viable cells at 10 uM after 24 hrs by flow cytometry. The following applies: read-out: Activity. The class given is functional. An outline of the steps: (§3)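 FRT-Jurkat TNF reporter cells were exposed to compound (racemic, 0.1% DMSO final) for 24 h and analysed by flow cytometry on FSC/SSC. Viable cells were counted as those inside the gate around the main population of solvent-only cells. Viability was confirmed by propidium iodide fluorescence at 570 nm (FL2). Assays were run in triplicate.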

Series [5] deals with Jurkat. In words: Induction of apoptosis in human Jurkat T cells at 10 uM after 24 hrs by flow cytometry. In kind it is functional. An outline of the steps:
(§4)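 Apoptosis in Jurkat T cells after 24 h compound exposure: cells stained with FITC-labelled substrate for cleaved caspase-3 (NucView-488), % cells with increased green fluorescence counted by flow cytometry with positivity gate; solvent (0.1% DMSO) and untreated controls. Triplicate, racemic compounds; three independent experiments.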

Series [6] deals with Jurkat. In words: Inhibition of NF-kappaB-mediated TNF expression in human Jurkat T cells coexpressing GFP reporter gene at 10 uM by flow cytometry. The class given is cell-based. Summed up:
as §1

For series [7], the system named is Jurkat. In words: Induction of apoptosis in human Jurkat T cells at 100 uM after 24 hrs by flow cytometry. The class given is functional. An outline of the steps: (§5)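 Jurkat T cells were treated with compound for 24 h, with DMSO-only and untreated controls, then stained with a FITC-labelled substrate for cleaved caspase-3 (NucView-488). The apoptotic fraction was the percentage of cells with increased green fluorescence by flow cytometry. Cell death, taken as reduced size and granularity on FSC/SSC, was measured in parallel. Assays were run in triplicate.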

For series [8], the system named is PBMC. In words: Inhibition of PMA-induced TNF production in human PBMC at 1 uM by RT-PCR. In kind it is functional, cell-based. Summed up: (§6)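 PBMCs from healthy volunteers were freshly isolated, activated, and cultured with compound or DMSO for 2 h. Endogenous TNF mRNA was quantified by reverse transcription and real-time PCR (50 cycles: 95 °C 10 s, 55 °C 15 s, 72 °C 20 s) and normalised to β-actin.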

Series [9] relates to Jurkat. In words: Inhibition of NF-kappaB-mediated TNF expression in human Jurkat T cells coexpressing GFP reporter gene at 0.1 uM by flow cytometry. In kind it is cell-based. An outline of the steps:
as §1

Series [10] has as its system PBMC. In words: Inhibition of PMA-induced TNF production in human PBMC at 10 uM by RT-PCR. The class given is functional, cell-based. An outline of the steps: as §6
Series [11] relates to Jurkat. In words: Inhibition of NF-kappaB-mediated TNF expression in human Jurkat T cells coexpressing GFP reporter gene at 1 uM by flow cytometry. In kind it is cell-based. Summed up:
as §1

The subject of series [12] is Jurkat. In words: Induction of apoptosis in human Jurkat T cells at 0.1 uM after 24 hrs by flow cytometry. The class given is functional. An outline of the steps: as §5
Series [13] has as its system PBMC. In words: Cytotoxicity against human PBMC assessed as cell death at 1 to 10 uM. In kind it is cell-based.
The subject of series [14] is Jurkat. In words: Induction of apoptosis in human Jurkat T cells at 1 uM after 24 hrs by flow cytometry. The class given is functional. Summed up: as §4
For series [15], the system named is Jurkat. In words: Cytotoxicity against human Jurkat T cells assessed as cell death at 0.1 uM after 24 hrs by flow cytometry. In kind it is functional. An outline of the steps:
as §2

For series [16], the system named is Jurkat. In words: Cytotoxicity against human Jurkat T cells assessed as viable cells at 1 uM after 24 hrs by flow cytometry. The class given is functional. To be noted: read-out: Activity. Summed up:
as §3

In series [17] the test system is Jurkat. In words: Cytotoxicity against human Jurkat T cells assessed as viable cells at 0.1 uM after 24 hrs by flow cytometry. The class given is functional. The following applies: read-out: Activity. Summed up:
as §3

On to `O=C1CCC(N2C(=O)c3cccc(C#CCO)c3C2=O)C(=O)N1` (racemic), for which the inhibition (commonly how much of the control response was suppressed) in the series with Jurkat [1] is 7%.

On to `N#CCCCC#Cc1ccc2c(c1)C(=O)N(C1CCC(=O)NC1=O)C2=O` (racemic), for which the inhibition in the series on Jurkat [1] stood at 12%.

Turning to `CC(C)Oc1ccc(-c2ccc3c(c2)C(=O)N(C2CCC(=O)NC2=O)C3=O)cc1` (racemic), the Activity in the series on Jurkat [2] came to 14%; in the series with Jurkat [3], 51%; in the series on Jurkat [5], 12%; in the series with Jurkat [7], 34%. Moreover, in the series on Jurkat [4], the viability at 10 µM is 90%. The values for the inhibition with Jurkat [1] and with Jurkat [6] were 59% and 10%, respectively.

Consider `O=C1CCC(N2C(=O)c3ccccc3C2=O)C(=O)N1` (racemic) [THALIDOMIDE], for which the Activity with Jurkat [2] is on record as 6%; in the series on Jurkat [5] it was 7%; with Jurkat [7], 9%. The inhibition in the series with Jurkat [1] was determined as 6%; in the series with Jurkat [6], 4%.

`O=C1CCC(N2C(=O)c3ccc(-c4ccc(O)cc4)cc3C2=O)C(=O)N1` (racemic): in the series on Jurkat [1], the inhibition worked out at 11%.

On to `O=C1CCC(N2C(=O)c3cccc(-c4ccc(O)cc4)c3C2=O)C(=O)N1` (racemic), for which the inhibition in the series on Jurkat [1] amounted to 19%.

For `N#CCCCC#Cc1cccc2c1C(=O)N(C1CCC(=O)NC1=O)C2=O` (racemic), the inhibition in the series with Jurkat [1] was 9%.

Turning to `CC(C)Oc1ccc(-c2cccc3c2C(=O)N(C2CCC(=O)NC2=O)C3=O)cc1` (racemic), the values for the Activity in the series on Jurkat [3], in the series on Jurkat [5] and in the series on Jurkat [7] were 33%, 8% and 30%, respectively. For the same compound, the viability at 10 µM in the series on Jurkat [4] is 90%. Besides, the values for the inhibition in the series on Jurkat [1] and with Jurkat [6] were 47% and 8%, respectively.

In the series with Jurkat [1], `CC(C)(C)C#Cc1cccc2c1C(=O)N(C1CCC(=O)NC1=O)C2=O` (racemic) showed an inhibition of 24%.

In turn, `O=C1CCC(N2C(=O)c3ccc(C#Cc4ccccc4)cc3C2=O)C(=O)N1` (racemic) came in with an inhibition in the series on Jurkat [1] of 6%.

As for `Cc1ccc(-c2ccc3c(c2)C(=O)N(C2CCC(=O)NC2=O)C3=O)cc1` (racemic), the inhibition in the series on Jurkat [1] was found to be 14%.

Consider `Cc1ccc(-c2cccc3c2C(=O)N(C2CCC(=O)NC2=O)C3=O)cc1` (racemic), for which the inhibition in the series on Jurkat [1] worked out at 10%.

In the series with Jurkat [1], `CC(=O)c1ccc(-c2cccc3c2C(=O)N(C2CCC(=O)NC2=O)C3=O)cc1` (racemic) gave an inhibition of 17%.

Regarding `O=CC#Cc1ccc2c(c1)C(=O)N(C1CCC(=O)NC1=O)C2=O` (racemic), the result with PBMC [8] and in the series on PBMC [10] was Active. In addition, the Activity with Jurkat [2] is recorded as 86%; in the series on Jurkat [12], 7%; in the series on PBMC [13], “Active”; with Jurkat [14], 7%; in the series with Jurkat [5], 84%; in the series on Jurkat [15], 4%. The inhibition in the series with Jurkat [9] came out at 4%; with Jurkat [11] it was 5%; in the series on Jurkat [1], 85%; in the series with Jurkat [6], 86%. Moreover, in the series on Jurkat [4], the viability at 10 µM was determined as 25%. In the series with Jurkat [16], the viability at 1 µM is 95%. In addition, the viability at 0.1 µM with Jurkat [17] came out at 96%.

Take `CC(C)Cc1ccc(-c2ccc3c(c2)C(=O)N(C2CCC(=O)NC2=O)C3=O)cc1` (racemic): the Activity in the series with Jurkat [2] is 6%; in the series on Jurkat [3], 21%; in the series with Jurkat [5] it was 7%; with Jurkat [7] it was 22%. Also, the viability at 10 µM with Jurkat [4] is 89%. Further, the values for the inhibition in the series with Jurkat [1] and with Jurkat [6] were 90% and 5%, respectively.

In turn, `NC(=O)c1ccc(-c2ccc3c(c2)C(=O)N(C2CCC(=O)NC2=O)C3=O)cc1` (racemic) displayed an inhibition in the series with Jurkat [1] of 10%.

Regarding `O=C1CCC(N2C(=O)c3cccc(C#Cc4ccccc4)c3C2=O)C(=O)N1` (racemic), the inhibition with Jurkat [1] amounted to 13%.

Regarding `CC(C)(C)C#Cc1ccc2c(c1)C(=O)N(C1CCC(=O)NC1=O)C2=O` (racemic), in the series on Jurkat [1], the inhibition was determined as 19%.

The compound `O=C1CCC(N2C(=O)c3cccc(-c4ccccc4)c3C2=O)C(=O)N1` (racemic) came in with an inhibition with Jurkat [1] of 14%.

Compound `NC(=O)c1ccc(-c2cccc3c2C(=O)N(C2CCC(=O)NC2=O)C3=O)cc1` (racemic) displayed an inhibition in the series with Jurkat [1] of 14%.

`O=C1CCC(N2C(=O)c3ccc(-c4ccccc4)cc3C2=O)C(=O)N1` (racemic): the inhibition with Jurkat [1] came to 12%.

For `CC(C)Cc1ccc(-c2cccc3c2C(=O)N(C2CCC(=O)NC2=O)C3=O)cc1` (racemic), the Activity with Jurkat [3] is on record as 94%; in the series with Jurkat [5], 7%; with Jurkat [7] it was 96%. The viability at 10 µM in the series on Jurkat [4] is 90%. Besides, the inhibition came to 86% in the series with Jurkat [1] and 7% with Jurkat [6].

Consider `CNCC#Cc1ccc2c(c1)C(=O)N(C1CCC(=O)NC1=O)C2=O` (racemic), for which the inhibition in the series with Jurkat [1] was 10%.

The compound `CC(=O)c1ccc(-c2ccc3c(c2)C(=O)N(C2CCC(=O)NC2=O)C3=O)cc1` (racemic) gave an inhibition with Jurkat [1] of 26%.

`CC(C)(O)C#Cc1ccc2c(c1)C(=O)N(C1CCC(=O)NC1=O)C2=O` (racemic) registered an inhibition in the series on Jurkat [1] of 20%.

Regarding `CC(C)(O)C#Cc1cccc2c1C(=O)N(C1CCC(=O)NC1=O)C2=O` (racemic), the inhibition with Jurkat [1] turned out to be 6%.

As for `O=C1CCC(N2C(=O)c3ccc(C#CCO)cc3C2=O)C(=O)N1` (racemic), the inhibition in the series with Jurkat [1] is 10%.

These data come from ChEMBL document CHEMBL1159046, “New thalidomide analogues derived through Sonogashira or Suzuki reactions and their TNF expression inhibition profiles” (Bioorg Med Chem, 2010).
